Measurements from ChEMBL document CHEMBL1649208, “High-throughput screening identifies three inhibitor classes of the telomere resolvase from the lyme disease spirochete” (Antimicrob Agents Chemother, 2009).

Key:
[1] = target: T1, Telomere resolvase ResT (Borrelia burgdorferi (strain ATCC 35210 / B31 / CIP 102532 / DSM4680)) (UniProt O50979); assay: Inhibition of Borrelia burgdorferi telomere resolvase assessed as DNA cleavage at 10 uM; conditions: Borreliella burgdorferi
T1 sequence (whole entry): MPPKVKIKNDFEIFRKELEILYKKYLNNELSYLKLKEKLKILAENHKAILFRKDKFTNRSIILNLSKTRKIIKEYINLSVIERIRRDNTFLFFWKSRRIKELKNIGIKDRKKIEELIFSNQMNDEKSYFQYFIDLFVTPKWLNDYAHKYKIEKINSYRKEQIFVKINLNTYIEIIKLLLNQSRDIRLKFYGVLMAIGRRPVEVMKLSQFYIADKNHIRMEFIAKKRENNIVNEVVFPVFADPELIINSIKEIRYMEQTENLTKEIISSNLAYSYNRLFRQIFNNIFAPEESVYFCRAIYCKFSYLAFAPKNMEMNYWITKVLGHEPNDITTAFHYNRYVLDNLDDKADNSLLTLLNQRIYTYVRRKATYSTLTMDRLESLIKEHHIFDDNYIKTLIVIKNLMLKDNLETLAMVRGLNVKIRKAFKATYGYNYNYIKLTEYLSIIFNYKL

[2] = target: T1, Telomere resolvase ResT (Borrelia burgdorferi (strain ATCC 35210 / B31 / CIP 102532 / DSM4680)); assay: Inhibition of Borrelia burgdorferi telomere resolvase 164-449 sequence assessed as inhibition of DNA binding activity at 10 uM by electrophoretic mobility shift assay; conditions: Borreliella burgdorferi
[3] = target: T1, Telomere resolvase ResT (Borrelia burgdorferi (strain ATCC 35210 / B31 / CIP 102532 / DSM4680)); assay: Inhibition of Borrelia burgdorferi telomere resolvase assessed as inhibition of telomere resolution at 10 uM; conditions: Borreliella burgdorferi
[4] = target: T2, Telomere resolvase ResT (Borrelia burgdorferi (strain ATCC 35210 / B31 / CIP 102532 / DSM4680), UniProt O50979); assay: Inhibition of Borrelia burgdorferi telomere resolvase by gel-based telomere resolution assay; set-up: species or system Borreliella burgdorferi
T2 sequence (O50979 whole entry): T1 sequence (whole entry)

[5] = target: T1, Telomere resolvase ResT (Borrelia burgdorferi (strain ATCC 35210 / B31 / CIP 102532 / DSM4680)); assay: Inhibition of Borrelia burgdorferi telomere resolvase assessed as reduction in DNA cleavage at 10 uM; conditions: Borreliella burgdorferi
Outline: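 Cleavage-step assay with 5′-bridging phosphorothiolate oligonucleotide substrate (OGCB116+OGCB117), 5.4 nM, 32P-labeled. Recombinant ResT at 165 nM, 10% DMSO final, 25 mM Tris-HCl pH 8.5, 100 mM NaCl, 1 mM EDTA, 25% glycerol. 30 min at 30°C, stopped with 0.1% SDS. Covalent protein–DNA complex resolved on 5% SDS-polyacrylamide gel, phosphorimager. Expressed relative to ResT+DMSO control.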

SMILES	% cleavage relative to control [1] [%]	% binding relative to control [2] [%]	inhibition [3] [%]	IC50 [4] [µM]	inhibition [5] [%]
O=C(O)c1ccc(-c2nc(-c3ccc(-c4ccccc4)cc3)c(-c3ccc(-c4ccccc4)cc3)[nH]2)cc1	43	33	≥ 70	9.52	–
C[C@H](CCC(=O)O)[C@H]1CC[C@H]2[C@@H]3CC[C@@H]4CCCC[C@]4(C)[C@H]3CC[C@@]12C	79	14	≥ 70	1.96	–

Continued by falling IC50 [4], values first:

% cleavage relative to control [1] [%]	% binding relative to control [2] [%]	inhibition [3] [%]	IC50 [4] [µM]	inhibition [5] [%]	SMILES
–	–	≥ 70	8.67	6	COc1cc(O)c2c(c1)oc(=O)c1c3cc(O)c(O)cc3oc21 [WEDELOLACTONE]
65	16	≥ 70	3.16	–	O=C(O)c1ccc2c3c(cccc13)C(=O)N(c1ccc(-c3nc4ccc(N5C(=O)c6cccc7c(C(=O)O)ccc(c67)C5=O)cc4[nH]3)cc1)C2=O
75	5	≥ 70	2.62	–	O=C(O)CCCCCCCCCCCCC1C=CCC1 (centres undefined)
